Test results from ChEMBL document CHEMBL4190305, “Dioxomorpholines and Derivatives from a Marine-Facultative Aspergillus Species” (J Nat Prod, 2017).
Active and inactive are the calls of the source. The rule behind the calls is not given here.

What was measured:
A549 [1] = test: Potentiation of doxorubicin-induced cytotoxicity against human A549 cells assessed as decrease in cell viability at 10 uM after 72 hrs by CellTiter 96 AQueous one solution cell proliferation assay; assay type: functional, cell-based
How it was run: (§1)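 Seeded 3000–4000 cells/well, 20 h growth, then a range of doxorubicin concentrations alone or combined with 10 μM compound in 10% FBS medium for 72 h (DMSO vehicle). Viability by CellTiter 96 AQueous One at 490 nm versus untreated cells; triplicate wells, mean ± SEM of three independent experiments.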

Homo sapiens [2] = organism: Homo sapiens; test: Inhibition of Pgp in human A549/DXR cells assessed as reduction in calcein-AM efflux after 1 hr by fluorescence assay
U2OS [3] = test: Cytotoxicity against human U2OS cells assessed as reduction in cell viability after 72 hrs by CellTiter 96 AQueous one solution cell proliferation assay; assay type: cell-based
How it was run: (§2)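 Cells seeded at 3000–4000 per well and grown 20 h, then medium replaced by 10% fetal bovine serum medium with test compound for 72 h. Viability read by MTS-type (CellTiter 96 AQueous One) absorbance at 490 nm, relative to untreated control cells; triplicate wells per condition.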

MDA-MB-231 [4] = test: Potentiation of doxorubicin-induced cytotoxicity against p53 CRISPR-Cas9 knockout human MDA-MB-231 cells assessed as decrease in cell viability at 10 uM after 72 hrs by CellTiter 96 AQueous one solution cell proliferation assay; assay type: functional, cell-based; how it was run: as §1
Homo sapiens [5] = organism: Homo sapiens; test: Cytotoxicity against human A549/DXR cells assessed as reduction in cell viability after 72 hrs by CellTiter 96 AQueous one solution cell proliferation assay; assay type: functional, cell-based; how it was run: as §2
A549 [6] = test: Cytotoxicity against human A549 cells assessed as reduction in cell viability after 72 hrs by CellTiter 96 AQueous one solution cell proliferation assay; assay type: cell-based; details: A549, 72 h; how it was run: as §2
HCT-116 [7] = test: Cytotoxicity against human HCT116 cells harboring wild type p53 assessed as reduction in cell viability after 72 hrs by CellTiter 96 AQueous one solution cell proliferation assay; assay type: cell-based; details: HCT-116, 72 h; how it was run: as §2
SAOS-2 = test: Potentiation of doxorubicin-induced cytotoxicity against p53 null human Saos2 cells assessed as decrease in cell viability at 10 uM after 72 hrs by CellTiter 96 AQueous one solution cell proliferation assay; assay type: functional, cell-based; how it was run: as §1
HCT-116 [8] = test: Cytotoxicity against p53 null human HCT116 cells assessed as reduction in cell viability after 72 hrs by CellTiter 96 AQueous one solution cell proliferation assay; assay type: cell-based; details: HCT-116, 72 h; how it was run: as §2
MDA-MB-231 [9] = test: Cytotoxicity against human MDA-MB-231 cells harboring p53 R280K mutant assessed as reduction in cell viability after 72 hrs by CellTiter 96 AQueous one solution cell proliferation assay; assay type: cell-based; details: MDA-MB-231, 72 h; how it was run: as §2
A549 [10] = test: Inhibition of calcein-AM efflux in human A549 cells at 10 uM after 1 hr by fluorescence assay; assay type: functional, cell-based
How it was run: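 Vybrant multidrug resistance kit: 500 000 cells/well cultured overnight, triplicate cultures pretreated 1 h with compound (verapamil 50 μg/mL, cyclosporine A 25 μg/mL as positive controls), then 0.25 μM calcein-AM for 30 min. Cells washed twice in cold medium; intracellular calcein fluorescence read at ex 494/em 517 nm, expressed as percent calcein retention.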

U2OS [11] = test: Potentiation of doxorubicin-induced cytotoxicity against human U2OS cells assessed as decrease in cell viability at 10 uM after 72 hrs by CellTiter 96 AQueous one solution cell proliferation assay; assay type: functional, cell-based; how it was run: as §1

SMILES | Activity (A549 [1]) | inhibition (Homo sapiens [2]) | IC50 (U2OS [3]) | Activity (MDA-MB-231 [4]) | Activity (Homo sapiens [5]) | IC50 (A549 [6]) | IC50 (HCT-116 [7]) | Activity (SAOS-2) | IC50 (HCT-116 [8]) | IC50 (MDA-MB-231 [9]) | inhibition (A549 [10]) | Activity (U2OS [11])
C=CC(C)(C)c1[nH]c2ccccc2c1C[C@H](NC(=O)[C@@H](O)Cc1ccccc1)C(=O)O | Active | Dose-dependent effect | > 50 µM | Active | Dose-dependent effect | > 50 µM | > 50 µM | Active | > 50 µM | > 50 µM | Active | Active
C=CC(C)(C)[C@]12Nc3c(O)cccc3[C@@]1(O)C[C@H]1C(=O)O[C@@H](Cc3ccccc3)C(=O)N12 | Active | Dose-dependent effect | > 50 µM | Active | Dose-dependent effect | > 50 µM | > 50 µM | Active | > 50 µM | > 50 µM | Active | Active
C=CC(C)(C)[C@]1(C[C@H](NC(=O)[C@@H](O)Cc2ccccc2)C(=O)O)C(=O)Nc2c(O)cccc21 | Active | Dose-dependent effect | > 50 µM | Active | Dose-dependent effect | > 50 µM | > 50 µM | Active | > 50 µM | > 50 µM | Active | Active
